Source: ChEMBL document CHEMBL4041513, “In silico identification, design and synthesis of novel piperazine-based antiviral agents targeting the hepatitis C virus helicase” (Eur J Med Chem, 2017)

Tests used:
[1] = Cytotoxicity against human HuH5.2 cells assessed as reduction in cell viability after 72 hrs by MTS assay; type: cell-based, Huh-5-2
How it was run: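 Huh 5-2 cells carrying the genotype 1b I389luc-ubi-neo/NS3-3'/5.1 replicon were seeded at 6 500 cells/well in medium without Geneticin one day ahead. Compounds (DMSO stock) were added as 1:5 four-step or 1:2 eight-step dilutions for 72 h at 37 °C.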

[2] = Selectivity index, ratio of CC50 for human HuH5.2 cells to EC50 for HCV genotype 1b infected in human HuH5.2 cells with persistent I389luc-ubi-neo/NS3-3'/5.1 replicon
Hepatitis C virus = assay: Antiviral activity against HCV genotype 1b infected in human HuH5.2 cells with persistent I389luc-ubi-neo/NS3-3'/5.1 replicon after 72 hrs by luciferase reporter gene assay; type: functional, cell-based, Hepacivirus hominis; settings: Huh-5-2, 72 h
How it was run: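 Huh 5-2 cells carrying the genotype 1b I389luc-ubi-neo/NS3-3'/5.1 replicon were seeded at 6 500 cells/well in Geneticin-free DMEM/10% FCS and left overnight. Compounds from DMSO stocks were added in a four-step 1-to-5 series for the first screen or an eight-step 1-to-2 series for dose-response curves, then 72 h at 37 °C. Luciferase luminescence after lysis, as % of untreated controls, gave EC50; mean of ≥2 experiments.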

[3] = Inhibition of HCV NS3 helicase DNA unwinding activity using fluorescent DNA substrate by molecular beacon assay; set-up: species or system Hepacivirus hominis
How it was run: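 Molecular beacon unwinding reaction: 25 mM MOPS pH 6.5, 1.25 mM MgCl2, 5% DMSO, 5 µg/ml BSA, 0.01% Tween20, 0.05 mM DTT, 5 nM fluorescent DNA substrate, 12.5 nM NS3h, 1 mM ATP. Duplicate two-fold dilutions spanned 1 mM to 0.78 µM. Data normalised to no-inhibitor and no-enzyme controls; IC50 from variable-slope Hill fit.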

IC50 [3]	Structure (SMILES)	CC50 at 72 h [1]	Ratio CC50/EC50 [2]	EC50 (Hepatitis C virus)	EC90 (Hepatitis C virus)
–	O=S(=O)(NCCCN1CCN(CCCNS(=O)(=O)c2ccccc2Cl)CC1)c1ccccc1Cl	> 182 µM	–	–	–
–	Cc1ccc(C(=O)C2=C(O)C(=O)N(Cc3ccco3)C2c2cccc(Cl)c2)o1 (stereo not given)	> 126 µM	>4.1	30.6 µM	–
–	COc1ccc(S(=O)(=O)NCCCN2CCN(CCCNS(=O)(=O)c3ccc(OC)cc3)CC2)cc1	> 92.5 µM	–	> 92.5 µM	> 92.5 µM
–	O=S(=O)(NCCCN1CCN(CCCNS(=O)(=O)c2cccs2)CC1)c1cccs1	> 203 µM	>3.3	62 µM	156 µM
–	O=S(=O)(NCCCN1CCN(CCNS(=O)(=O)c2ccccc2)CC1)c1ccccc1	> 214 µM	>3.1	69.2 µM	212 µM
–	COc1ccc(OC)c(S(=O)(=O)NCCCN2CCN(CCCNS(=O)(=O)c3cc(OC)ccc3OC)CC2)c1	> 83.2 µM	–	> 83.2 µM	> 83.2 µM
–	O=S(=O)(NCCCN1CCN(CCCNS(=O)(=O)c2ccccc2)CC1)c1ccccc1	> 104 µM	>1.8	58.3 µM	–
–	Cc1ccc(S(=O)(=O)NCCCN2CCN(CCCNS(=O)(=O)c3ccc(C(C)(C)C)cc3)CC2)cc1	14.6 µM	4.2	3.5 µM	9.44 µM
0.3 µM	O=C(O)C1=CC(=C(c2ccc(O)c(C(=O)O)c2)c2ccc(O)c(C(=O)O)c2)C=CC1=O [AURINTRICARBOXYLIC ACID]	–	–	–	–
–	COc1ccc(S(=O)(=O)NCCN2CCN(CCNS(=O)(=O)c3ccc(OC)c(OC)c3)CC2)cc1OC	> 87.3 µM	>1	85.8 µM	> 87.3 µM
–	Cc1ccc2nc(N3C(=O)C(O)=C(C(=O)c4cc5ccccc5o4)C3c3cccc(Oc4ccccc4)c3)sc2c1 (stereo not given)	> 89.5 µM	>2.1	41.8 µM	> 89.5 µM
–	O=c1nc2n(-c3cccc(Br)c3)c3ccccc3cc-2c(=O)[nH]1	> 136 µM	>1.6	81.7 µM	–
–	CC(C)(C)c1ccc(S(=O)(=O)NCCCN2CCN(CCCNS(=O)(=O)c3ccccc3)CC2)cc1	20.5 µM	5.5	3.74 µM	–
10 µM	Cc1ccc2nc(-c3ccc4nc(-c5ccc(N)cc5)sc4c3)sc2c1S(=O)(=O)O	–	–	–	–
–	O=S(=O)(NCCCN1CCN(CCCNS(=O)(=O)c2cccc(Cl)c2)CC1)c1cccc(Cl)c1	> 182 µM	>2.4	76.9 µM	173 µM
–	O=C(NCCCN1CCN(CCCNC(=O)c2ccc(Cl)cc2)CC1)c1ccc(Cl)cc1	> 209 µM	–	> 209 µM	> 209 µM
–	O=S(=O)(NCCCN1CCN(CCCNS(=O)(=O)c2ccc(-c3ccccc3)cc2)CC1)c1ccc(Cl)cc1	4.43 µM	2.1	2.12 µM	–
–	CC(CC(=O)O)CC(=O)Nc1cccnc1 (stereo not given)	> 225 µM	–	> 225 µM	> 225 µM
–	COc1ccc(-c2ccc(/C=N/NC(=O)COc3cc(C)ccc3C)o2)cc1Cl	> 121 µM	>4.5	26.4 µM	> 121 µM
–	O=C(CCNS(=O)(=O)c1ccc2ccccc2c1)N1CCN(C(=O)CCNS(=O)(=O)c2ccc3ccccc3c2)CC1	40.8 µM	3.4	12 µM	–
–	O=S(=O)(NCCN1CCN(CCNS(=O)(=O)c2ccccc2)CC1)c1ccccc1	> 110 µM	–	> 110 µM	–
–	Cc1ccc(S(=O)(=O)NCCCN2CCN(CCCNS(=O)(=O)c3ccc(C)cc3)CC2)cc1	> 197 µM	>10.3	19.2 µM	–
–	O=C1NC(=O)/C(=C\c2ccc(-c3ccc(Cl)cc3Cl)o2)S1	33.4 µM	2.5	13.2 µM	–
–	CCC[C@H](NC(=O)[C@@H]1[C@H]2CCC[C@H]2CN1C(=O)[C@@H](NC(=O)[C@@H](NC(=O)c1cnccn1)C1CCCCC1)C(C)(C)C)C(=O)C(=O)NC1CC1	–	58.8	–	–
–	O=S(=O)(NCCCN1CCCCC1)c1ccc(Cl)cc1	145 µM	2.3	61.9 µM	–
–	O=[N+]([O-])c1ccc(S(=O)(=O)NCCN2CCN(CCNS(=O)(=O)c3ccc([N+](=O)[O-])cc3)CC2)cc1	> 184 µM	>10.6	17.4 µM	–
–	COc1ccc(S(=O)(=O)NCCCN2CCN(CCCNS(=O)(=O)c3ccc(OC)c(OC)c3)CC2)cc1OC	> 166 µM	>2	82 µM	> 166 µM
